These results are taken from publication PMC8900268 (Journal of medicinal chemistry, 2021).

SMILES strings stand for the structures.

Assay [1] addresses T1, BCL-XL (Homo sapiens, UniProt Q07817). The assay can be described thus: BCL-XL degradation in HEK 293T cells by immunoblotting. The assay is classed as cell-based. The essentials: (§1)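 HEK 293T cells grown in DMEM with 10% FBS and 1% penicillin–streptomycin at 37 °C, 5% CO2, then treated with test compound. Lysates made with protease/phosphatase inhibitors, run on 4–20% Tris-glycine gels and transferred to PVDF. Blocked in 5% milk/TBS-Tween. Primary antibodies overnight at 4 °C, HRP secondary, ECL detection. Cleaved PARP probed as apoptosis marker.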
(In western blotting, separated proteins are transferred to a membrane and probed.)

Another assay has as its target BCL-2 with VCB (Homo sapiens, UniProt P10415+P40337). The assay can be described thus: AlphaLISA cell-free ternary complex formation, BCL-2 and VCB. The assay is classed as biochemical. An outline of the steps:
(§2)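 Recombinant His-tagged BCL-2 or BCL-XL and GST-tagged VHL–elongin B–elongin C–Cul2 (VCB) were each added at 20 nM with a 4× serial dilution of test compound. Buffer: 25 mM HEPES pH 7.5, 100 mM NaCl, 0.1% BSA, 0.005% Tween 20. Incubation 30 min at room temperature, then glutathione donor beads for 15 min and anti-His acceptor beads for 45 min, both in the dark. AlphaLISA luminescence plotted against log concentration.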

The target of a further assay is BCL-2 (Homo sapiens, UniProt P10415). The assay can be described thus: BCL-2 degradation by western blotting in MOLT-4 and RS4. Particulars: 16 h. The assay is classed as cell-based.
A further assay has as its system MOLT-4 cells. The experiment in a line: Apoptosis induction in MOLT-4 cells. The assay is classed as cell-based, human. As to conditions: caspase-3 mediated. The essentials: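 MOLT-4 cells were given test compound for 16 h, then immunoblotted for cleaved and full caspase-3, cleaved and full PARP, and β-actin. Separately, cells (5×10^4/well) were pretreated ±2 μM QVD for 4 h, then given 10 nM compound for 48 h. Read by immunoblot, or by Annexin-V–Alexa Fluor 647 (1:50) plus PI (10 μg/mL) staining for 30 min at room temperature in the dark, then flow cytometry.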

In the next assay the target is BCL-2:Bim interaction (Homo sapiens, UniProt P10415). The assay can be described thus: Co-immunoprecipitation of Bim with BCL-2 in RS4. The assay is classed as cell-based. Particulars: RS4;11 cells, 12 h, immunoprecipitation with BCL-2. An outline of the steps:
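RS4;11 cells were treated with test compound for 12 h, ±VHL-032. Lysis in IP buffer with protease/phosphatase inhibitors, then 15000 rpm spin. 1 mg lysate was precleared with mouse IgG and protein A/G agarose for 1 h at 4 °C. IP with 2 μg anti-BCL-2 (or IgG) overnight at 4 °C, then beads for 2 h. After three washes, immunoblotted for Bim. Inputs probed for Bim, BCL-2 and β-actin. Two independent experiments.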

A further assay relates to NCI-H146 cells. The assay can be described thus: Cell viability assay in NCI-H146 cells. The assay is classed as cell-based. Particulars: BCL-2/BCL-XL dual-dependent cells. An outline of the steps:
(§3)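 Cells were seeded at 50,000/well in complete medium and dosed 30 min later at nine concentrations in triplicate. Viability was read by MTS after 48 h. Percentage viability was fitted by non-linear regression.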

A further assay deals with BCL-XL with VCB (Homo sapiens, UniProt P40337+Q07817). The experiment in a line: AlphaLISA cell-free ternary complex formation, BCL-XL and VCB. The assay is classed as biochemical. The essentials: as §2
(In Alpha technology, singlet oxygen from a donor bead excites a nearby acceptor bead.)

Assay [2] deals with {BCL-2:compound:VCB} ternary complexes (Homo sapiens, UniProt P10415+P40337). The assay can be described thus: NanoBRET ternary complex formation with BCL-2 and VCB in live 293T cells. The assay is classed as cell-based. Particulars: 6 h. An outline of the steps:
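HEK 293T cells were transfected with 1 μg HaloTag-VHL, 10 ng HiBit-BCL-2 and 10 ng LgBit. After 24 h, 2×10^4 cells/well were placed in phenol-red-free Opti-MEM with 4% FBS ± HaloTag NanoBRET 618 ligand overnight at 37 °C. Serially diluted test compound was added for 6 h, then Nano-Glo substrate. mBRET ratio calculated. Mean ± s.e.m. of two independent experiments in triplicate.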
Background: Bioluminescence resonance energy transfer reports proximity on the nanometre scale.

Assay [3] deals with T1, BCL-XL. The experiment in a line: BCL-XL protein levels in human platelets by western blotting. The assay is classed as cell-based. Particulars: 16 h treatment. The essentials: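 Platelets came from purchased human platelet-rich plasma in acid citrate buffer with 1 μM PGE1 and 0.2 units/mL apyrase (final). They were pelleted at 1200 g for 10 min, washed and resuspended in HEPES Tyrode's buffer with the same PGE1/apyrase. Platelets were treated with test compound for 16 h, then immunoblotted for BCL-XL.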

Assay [4] has as its target T1, BCL-XL. The experiment in a line: BCL-XL degradation in MOLT-4 cells by western blotting. The assay is classed as cell-based. An outline of the steps:
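MOLT-4 cells were exposed to test compound for 16 h across a concentration range. Other arms: 100 nM time course; 100 nM for 16 h, then washout; and pretreatment with 10 μM VHL-032 or 1 μM MG-132 before 12 h exposure. Lysates were immunoblotted for BCL-XL and β-actin. Band densities were normalised to β-actin. Mean ± SD of three independent experiments in triplicate.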

The subject of the next assay is MCL-1. The experiment in a line: MCL-1 levels in HEK 293T cells by immunoblotting. The assay is classed as cell-based. An outline of the steps:
as §1

The subject of another assay is NCI-H211 cells. The assay can be described thus: Cell viability assay in NCI-H211 cells. The assay is classed as cell-based. As to conditions: BCL-2/BCL-XL dual-dependent cells. The essentials:
as §3

For a further assay, the system named is RS4;11 cells. The assay can be described thus: MTS cell viability assay in RS4. The assay is classed as cell-based. As to conditions: for activity loss (IC50 change) after pre-treatment with VHL-032: RS4;11 cells, 48 h, pre-treatment with VHL-032 (10 μM).

Sequence of {BCL-2:compound:VCB} ternary complexes (P10415 whole entry): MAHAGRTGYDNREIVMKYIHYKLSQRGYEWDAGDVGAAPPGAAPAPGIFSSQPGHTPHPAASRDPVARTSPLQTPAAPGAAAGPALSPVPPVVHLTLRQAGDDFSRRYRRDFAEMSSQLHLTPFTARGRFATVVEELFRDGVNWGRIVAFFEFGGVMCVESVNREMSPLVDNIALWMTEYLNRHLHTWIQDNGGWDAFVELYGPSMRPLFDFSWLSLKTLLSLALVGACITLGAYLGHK
Sequence of {BCL-2:compound:VCB} ternary complexes (P40337 whole entry): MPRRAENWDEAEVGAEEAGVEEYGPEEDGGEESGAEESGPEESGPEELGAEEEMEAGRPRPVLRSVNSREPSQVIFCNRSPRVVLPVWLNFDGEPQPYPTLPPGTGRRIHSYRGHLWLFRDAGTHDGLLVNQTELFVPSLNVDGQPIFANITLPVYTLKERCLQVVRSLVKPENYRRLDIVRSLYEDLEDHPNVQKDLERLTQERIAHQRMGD
Sequence of {BCL-2:compound:VCB} ternary complexes (Q15370 whole entry partner): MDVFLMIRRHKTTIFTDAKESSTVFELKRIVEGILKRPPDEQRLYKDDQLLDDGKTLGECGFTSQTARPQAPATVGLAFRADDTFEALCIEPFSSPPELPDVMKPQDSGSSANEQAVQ
Sequence of {BCL-2:compound:VCB} ternary complexes (Q15369 whole entry partner): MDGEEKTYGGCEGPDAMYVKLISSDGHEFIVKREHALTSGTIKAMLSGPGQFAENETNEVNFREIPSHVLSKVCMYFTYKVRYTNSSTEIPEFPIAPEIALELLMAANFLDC
T1 sequence (Q07817 whole entry): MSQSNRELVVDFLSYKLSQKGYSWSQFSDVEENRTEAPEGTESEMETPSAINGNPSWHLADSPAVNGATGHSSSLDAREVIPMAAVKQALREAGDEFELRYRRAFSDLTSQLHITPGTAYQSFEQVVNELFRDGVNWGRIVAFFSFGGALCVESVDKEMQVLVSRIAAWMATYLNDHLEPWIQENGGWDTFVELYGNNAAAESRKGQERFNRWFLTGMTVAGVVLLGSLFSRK
Sequence of BCL-2:Bim interaction (P10415 whole entry): as the sequence (P10415 whole entry) above
Sequence of BCL-XL with VCB (Q07817 1-212 limits assumed): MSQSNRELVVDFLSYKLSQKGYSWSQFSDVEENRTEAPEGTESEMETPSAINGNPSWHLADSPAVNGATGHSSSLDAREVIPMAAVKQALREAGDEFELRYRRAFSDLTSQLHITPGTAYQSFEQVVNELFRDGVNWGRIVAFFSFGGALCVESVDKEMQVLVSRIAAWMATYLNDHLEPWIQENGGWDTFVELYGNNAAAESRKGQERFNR
Sequence of BCL-XL with VCB (P40337 whole entry): as the sequence (P40337 whole entry) above
Sequence of BCL-XL with VCB (Q15370 whole entry partner): as the sequence (Q15370 whole entry partner) above
Sequence of BCL-XL with VCB (Q15369 whole entry partner): as the sequence (Q15369 whole entry partner) above
Sequence of BCL-XL with VCB (Q13617 whole entry partner): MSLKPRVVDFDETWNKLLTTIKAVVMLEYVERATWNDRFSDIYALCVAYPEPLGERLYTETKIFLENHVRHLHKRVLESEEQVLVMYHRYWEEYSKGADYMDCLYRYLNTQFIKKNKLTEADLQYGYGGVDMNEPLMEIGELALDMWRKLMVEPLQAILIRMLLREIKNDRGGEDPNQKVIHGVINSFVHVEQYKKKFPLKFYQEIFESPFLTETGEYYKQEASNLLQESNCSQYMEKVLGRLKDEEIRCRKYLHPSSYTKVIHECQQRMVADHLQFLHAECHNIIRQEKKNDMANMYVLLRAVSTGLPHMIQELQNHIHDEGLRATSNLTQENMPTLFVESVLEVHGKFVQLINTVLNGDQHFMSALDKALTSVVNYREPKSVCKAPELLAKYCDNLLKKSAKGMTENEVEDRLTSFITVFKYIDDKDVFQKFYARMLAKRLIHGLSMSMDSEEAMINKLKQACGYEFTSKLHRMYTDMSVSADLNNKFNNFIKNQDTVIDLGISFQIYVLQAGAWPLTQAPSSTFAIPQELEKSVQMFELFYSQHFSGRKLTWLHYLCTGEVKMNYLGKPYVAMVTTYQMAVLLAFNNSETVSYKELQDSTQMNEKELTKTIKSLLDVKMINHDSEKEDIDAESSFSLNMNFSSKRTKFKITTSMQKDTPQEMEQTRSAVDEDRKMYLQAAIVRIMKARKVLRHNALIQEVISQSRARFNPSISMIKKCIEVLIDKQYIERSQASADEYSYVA
Sequence of BCL-2 with VCB (P10415 1-211 limits assumed): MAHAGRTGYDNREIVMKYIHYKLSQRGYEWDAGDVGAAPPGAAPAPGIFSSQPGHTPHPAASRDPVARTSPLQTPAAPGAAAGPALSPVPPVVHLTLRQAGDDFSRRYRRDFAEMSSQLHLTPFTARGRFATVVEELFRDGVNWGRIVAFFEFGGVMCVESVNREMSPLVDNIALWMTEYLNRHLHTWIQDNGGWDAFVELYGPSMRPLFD
Sequence of BCL-2 with VCB (P40337 whole entry): as the sequence (P40337 whole entry) above
Sequence of BCL-2 with VCB (Q15370 whole entry partner): as the sequence (Q15370 whole entry partner) above
Sequence of BCL-2 with VCB (Q15369 whole entry partner): as the sequence (Q15369 whole entry partner) above
Sequence of BCL-2 with VCB (Q13617 whole entry partner): as the sequence (Q13617 whole entry partner) above
Sequence of BCL-2 (P10415 whole entry): as the sequence (P10415 whole entry) above

Regarding `Cc1ncsc1-c1ccc([C@H](C)NC(=O)[C@@H]2C[C@@H](O)CN2C(=O)[C@@H](NC(=O)CCCCCCCCC(=O)NC[C@]2(C)CCC(c3ccc(Cl)cc3)=C(CN3CCN(c4ccc(C(=O)NS(=O)(=O)c5ccc(N[C@H](CCN6CCOCC6)CSc6ccccc6)c(S(=O)(=O)C(F)(F)F)c5)cc4)CC3)C2)C(C)(C)C)cc1` [PZ703b, N^1-(((R)-4’-Chloro-4-methyl-6-((4-(4-(((4-(((R)-4-morpholino-1-(phenylthio)butan-2-yl)amino)-3-((trifluoromethyl)sulfonyl)phenyl)sulfonyl)carbamoyl)phenyl)piperazin-1-yl)methyl)-2,3,4,5-tetrahydro-[1,1’-biphenyl]-4-yl)methyl)-N^10-((S)-1-((2S,4R)-4-hydroxy-2-(((S)-1-(4-(4-methylthiazol-5-yl)phenyl)ethyl)carbamoyl)pyrrolidin-1-yl)-3,3-dimethyl-1-oxobutan-2-yl)decanediamide], the “BCL-XL degradation in HEK 293T cells” value at BCL-XL [1] was “effectively induce BCL-XL degradation”. Besides, the “formation of ternary complexes with BCL-2 and VCB” value at BCL-2 with VCB is “can form stable ternary complexes”. For the same compound, the “BCL-2 degradation (in words)” value on BCL-2 was “did not observe significant BCL-2 degradation”. Further, the “induction of apoptosis in MOLT-4 cells” value in the assay with MOLT-4 cells was “potently induced apoptosis”. For the same compound, the “effect on BCL-2:Bim interaction” value on BCL-2:Bim interaction is reported as “can inhibit BCL-2:Bim interaction”. In addition, the “killing of NCI-H146 cells” value with NCI-H146 cells is listed as “efficiently kill”. Moreover, the “formation of ternary complexes with BCL-XL and VCB” value at BCL-XL with VCB is reported as “can form stable ternary complexes”. In addition, the “formation of {BCL-2:compound:VCB} ternary complexes in live cells” value (shortened to “formation … in live cells”) in assay [2] was “able to form”. Besides, on BCL-XL [3], the “effect on BCL-XL protein levels in platelets” value was “did not cause significant changes”. For the same compound, the “BCL-XL degradation (in words)” value on BCL-XL [4] was “rapid and durable BCL-XL degradation”. In addition, the “MCL-1 decrease in HEK 293T cells” value in the assay on MCL-1 was “no MCL-1 decrease was observed”. Besides, the “killing of NCI-H211 cells” value in the assay on NCI-H211 cells is “efficiently kill”.

As to `Cc1ncsc1-c1ccc([C@H](C)NC(=O)[C@@H]2C[C@H](O)CN2C(=O)[C@@H](NC(=O)CCCCCCCCC(=O)NC[C@]2(C)CCC(c3ccc(Cl)cc3)=C(CN3CCN(c4ccc(C(=O)NS(=O)(=O)c5ccc(N[C@H](CCN6CCOCC6)CSc6ccccc6)c(S(=O)(=O)C(F)(F)F)c5)cc4)CC3)C2)C(C)(C)C)cc1` [PZ703b-NC], the “effect on BCL-2:Bim interaction” value on BCL-2:Bim interaction is “minimal effect”. Moreover, the “activity loss (IC50 change) after pre-treatment with VHL-032” value in the assay on RS4;11 cells is given as “no significant IC50 value changes”. Also, in assay [2], the “formation … in live cells” value is “could not”. For the same compound, at BCL-XL [4], the “BCL-XL degradation (in words)” value was “did not induce BCL-XL degradation”.

As for `Cc1ncsc1-c1ccc([C@H](C)NC(=O)[C@@H]2C[C@@H](O)CN2C(=O)[C@@H](NC(=O)CCCCCCCCC(=O)NCC2(C)CCC(c3ccc(Cl)cc3)=C(CN3CCN(c4ccc(C(=O)NS(=O)(=O)c5ccc(N[C@H](CCN6CCOCC6)CSc6ccccc6)c(S(=O)(=O)C(F)(F)F)c5)cc4)CC3)C2)C(C)(C)C)cc1` (stereo partly drawn) [PP5, N^1-((4’-Chloro-4-methyl-6-((4-(4-(((4-(((R)-4-morpholino-1-(phenylthio)butan-2-yl)amino)-3-((trifluoromethyl)sulfonyl)phenyl)sulfonyl)carbamoyl)phenyl)piperazin-1-yl)methyl)-2,3,4,5-tetrahydro-[1,1’-biphenyl]-4-yl)methyl)-N^10-((S)-1-((2S,4R)-4-hydroxy-2-(((S)-1-(4-(4-methylthiazol-5-yl)phenyl)ethyl)carbamoyl)pyrrolidin-1-yl)-3,3-dimethyl-1-oxobutan-2-yl)decanediamide], in assay [2], the “formation … in live cells” value is listed as “able to form”.

By IC50 is commonly meant the point on the concentration scale where inhibition reaches its midpoint. Take `Cc1ncsc1-c1ccc([C@H](C)NC(=O)[C@@H]2C[C@@H](O)CN2C(=O)[C@@H](NC(=O)CCCCCC(=O)NCC2(C)CCC(c3ccc(Cl)cc3)=C(CN3CCN(c4ccc(C(=O)NS(=O)(=O)c5ccc(N[C@H](CCN6CCOCC6)CSc6ccccc6)c(S(=O)(=O)C(F)(F)F)c5)cc4)CC3)C2)C(C)(C)C)cc1` (stereo partly drawn) [PP2, N^1-((4’-Chloro-4-methyl-6-((4-(4-(((4-(((R)-4-morpholino-1-(phenylthio)butan-2-yl)amino)-3-((trifluoromethyl)sulfonyl)phenyl)sulfonyl)carbamoyl)phenyl)piperazin-1-yl)methyl)-2,3,4,5-tetrahydro-[1,1’-biphenyl]-4-yl)methyl)-N^7-((S)-1-((2S,4R)-4-hydroxy-2-(((S)-1-(4-(4-methylthiazol-5-yl)phenyl)ethyl)carbamoyl)pyrrolidin-1-yl)-3,3-dimethyl-1-oxobutan-2-yl)heptanediamide]: in the assay with RS4;11 cells (Homo sapiens, RS4-11, 48 h, read-out: IC50, cell-killing potency in RS4;11), the IC50 stood at 234 ± 21.6 nM.

Turning to `Cc1ncsc1-c1ccc([C@H](C)NC(=O)[C@@H]2C[C@@H](O)CN2C(=O)[C@@H](NC(=O)CCCCCCCCC(=O)NC[C@@]2(C)CCC(c3ccc(Cl)cc3)=C(CN3CCN(c4ccc(C(=O)NS(=O)(=O)c5ccc(N[C@H](CCN6CCOCC6)CSc6ccccc6)c(S(=O)(=O)C(F)(F)F)c5)cc4)CC3)C2)C(C)(C)C)cc1` [PZ703a, N^1-(((S)-4’-Chloro-4-methyl-6-((4-(4-(((4-(((R)-4-morpholino-1-(phenylthio)butan-2-yl)amino)-3-((trifluoromethyl)sulfonyl)phenyl)sulfonyl)carbamoyl)phenyl)piperazin-1-yl)methyl)-2,3,4,5-tetrahydro-[1,1’-biphenyl]-4-yl)methyl)-N^10-((S)-1-((2S,4R)-4-hydroxy-2-(((S)-1-(4-(4-methylthiazol-5-yl)phenyl)ethyl)carbamoyl)pyrrolidin-1-yl)-3,3-dimethyl-1-oxobutan-2-yl)decanediamide], the “formation of ternary complexes with BCL-2 and VCB” value at BCL-2 with VCB is listed as “can form stable ternary complexes”. In addition, the “activity loss (IC50 change) after pre-treatment with VHL-032” value in the assay with RS4;11 cells was 2.6 fold. Besides, the “formation of ternary complexes with BCL-XL and VCB” value at BCL-XL with VCB is on record as “can form stable ternary complexes”. Further, the “formation … in live cells” value in assay [2] is “able to form”.
